Results published in publication PMC3338887 (Journal of Natural Products, 2012).
Entries after “also recorded” stand apart in the source; their conditions may differ.

Key:
[1] = Stability in organic solvents; format: physicochemical; conditions: MeOH and varying H2O-MeOH mixtures, CHCl3, CH2Cl2, EtOAc
[2] = tested on: C. albicans DAY185; assay: C. albicans growth inhibition / cell viability; format: cell-based, Candida albicans; conditions: for MIC: Candida albicans, DAY185, 48 h, read-out: MIC of growth inhibition
[3] = tested on: MIA PaCa-2 cells; assay: Mammalian cell cytotoxicity assay; format: cell-based, human; conditions: MIA PaCa-2 cell line, 24 h, MTT
[4] = tested on: C. albicans DAY185 hyphae formation; assay: Hyphae formation assay; format: cell-based, Candida albicans; conditions: for network of hyphal growth versus vehicle control: 50 μM, 6 h incubation, Figure 3; for germ tube and hyphae formation by 6 h: 6 h post inoculation; for germ tube and hyphae formation by 6 h / hyphae at 24 h: versus vehicle-treated cells; for hyphae at 24 h: 24 h post inoculation; for C. albicans hyphae formation / hyphal morphogenesis: phase contrast microscopy
Outline: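 DAY185 grown overnight in BHI at 37 °C, pelleted, washed and resuspended in PBS pH 7.4. Seeded at 1×10^6 cells/well for 1 h at 37 °C, then washed twice with PBS to remove non-adherent cells. RPMI 1640 with 2% glucose plus test compound (50 μM), farnesol (50 μM) or DMSO vehicle (1% by vol.) added. Incubated at 37 °C; phase-contrast microscopy (×200) at 2.5, 6 and 24 h.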

[5] = tested on: C. albicans DAY185 biofilm formation; assay: Biofilm time of addition assay; format: cell-based, Candida albicans; conditions: conclusion from the time-of-addition study
[6] = several organic solvents; cited from earlier work

CC1(C)C=Cc2c(ccc3c2[N+]([O-])=C2C(C)(C)[C@@H]4C[C@]56CCCN5C(=O)[C@]4(NC6=O)[C@H]4N5C(=O)[C@@]67CCCN6C(=O)[C@@]56[C@H](c5c([nH]c8c9c(ccc58)OC(C)(C)C=C9)C(C)(C)[C@@H]6C7)[C@]234)O1 [Compound 1, waikialoid A]
stability in solvents [1]: very stable for days
MIC [2]: > 200 µM
not toxic to mammalian (human) cells at concentrations up to [3]: > 200 µM
network of hyphal growth versus vehicle control [4]: significantly reduced or absent from nearly all cells
germ tube and hyphae formation by 6 h [4]: did not form germ tubes or hyphae by 6 h
hyphae at 24 h [4]: severely truncated hyphae
C. albicans hyphae formation / hyphal morphogenesis [4]: inhibited C. albicans hyphal morphogenesis; also recorded: inhibited C. albicans hyphae formation in a dose dependent manner
effect on preformed biofilms [5]: ineffective at disrupting preformed biofilms; also recorded: likely not effective at inhibiting or disrupting preformed biofilms

CC1(C)C=Cc2c(ccc3c2NC(=O)[C@@]32C[C@@]34NC(=O)[C@]5(CCCN5C3=O)C[C@H]4C2(C)C)O1 [Compound 2, notoamide B]
MIC [2]: > 200 µM

CC1(C)C=Cc2c(ccc3c2NC(=O)[C@@]32[C@H](O)[C@@]34NC(=O)[C@]5(CCCN5C3=O)C[C@H]4C2(C)C)O1 [Compound 3, sclerotiamide]
MIC [2]: > 200 µM

CC1(C)C=Cc2c(ccc3c4c([nH]c23)C(C)(C)[C@@H]2C[C@]35CCCN3C(=O)[C@]2(NC5=O)[C@H]4O)O1 [Compound 5, notoamide R]
MIC [2]: > 200 µM

CC1(C)C=Cc2c(ccc3c4c([nH]c23)C(C)(C)[C@@H]2C[C@]35CCCN3C(=O)[C@@]2(C4)NC5=O)O1 [Compound 6, stephacidin A]
MIC [2]: > 200 µM

CC1(C)C=Cc2c(ccc3c2[N+]([O-])=C2C3=C[C@@]34NC(=O)[C@]5(CCCN5C3=O)C[C@H]4C2(C)C)O1 [Compound 7, CJ-17665]
MIC [2]: > 200 µM

CC1(C)C=Cc2c(ccc3c2[N+]([O-])=C2C(C)(C)[C@@H]4C[C@]56CCCN5C(=O)[C@]4(NC6=O)[C@H]4N5C(=O)[C@@]67CCCN6C(=O)[C@@]56[C@@H]([C@]234)[C@]2(O)C(=[N+]([O-])c3c2ccc2c3C=CC(C)(C)O2)C(C)(C)[C@@H]6C7)O1 [Compound 14, waikialoid B]
MIC [2]: > 200 µM

C/C=C/C=C/C=C/[C@H]1C[C@@H](O)CC(=O)[C@@H]1C [Compound 15, waikialide A]
MIC [2]: > 200 µM
network of hyphal growth versus vehicle control [4]: significantly reduced or absent from nearly all cells
germ tube and hyphae formation by 6 h [4]: did not form germ tubes or hyphae by 6 h
hyphae at 24 h [4]: severely truncated hyphae
C. albicans hyphae formation / hyphal morphogenesis [4]: inhibited C. albicans hyphae formation in a dose dependent manner

C/C=C/C=C/C=C/[C@H]1C[C@@H](O)C[C@@H](O)[C@@H]1C [Compound 16, waikialide B]
MIC [2]: > 200 µM

CC1(C)C=Cc2c(ccc3c2[N+]([O-])=C2C(C)(C)[C@@H]4CC56CCCN5C(=O)[C@]4(NC6=O)[C@H]4N5C(=O)[C@@]67CCCN6C(=O)[C@@]56[C@H](c5c(n(O)c8c9c(ccc58)OC(C)(C)C=C9)C(C)(C)[C@@H]6C7)[C@]234)O1 [Compound 17, stephacidin B]
stability in organic solvents [6]: degrade in several organic solvents

CC(C)=CCC/C(C)=C/CC/C(C)=C/CO [farnesol, reference compound]
MIC [2]: > 200 µM
effect on C. albicans cell survival ([2]; positive control): did not impede cell survival
network of hyphal growth versus vehicle control [4]: significantly reduced or absent from nearly all cells
